From ChEMBL document CHEMBL2010770, “Dimeric 3,5-bis(benzylidene)-4-piperidones: a novel cluster of tumour-selective cytotoxins possessing multidrug-resistant properties” (Eur J Med Chem, 2012) come the findings set out here.

The target of data set [1] is T1, ATP-dependent translocase ABCB1 (Homo sapiens, UniProt P08183). Description: Inhibition of human MDR1-mediated multidrug resistant in mouse L5178Y cells at 4 uM treated 10 mins before rhodamine 123 challenge measured after 20 mins relative to control. The class given is cell-based. In short, it runs like this:
(§1)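 Compounds in DMSO were added at room temperature to mdr1-transfected and parental L5178Y cells. After 10 min, rhodamine 123 was added, followed by 20 min at 37 °C. Cellular rhodamine fluorescence was measured and expressed as fluorescence activity ratio (FAR); FAR >1 indicates MDR reversal.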

Data set [2] has as its system HL-60(TB). The data set is described as follows: Cytotoxicity against human HL-60(TB) cells. The class given is functional, cell-based. In short, it runs like this: (§2)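 Human colon cancer and leukaemia line panel. Compounds tested from 10^-4 to 10^-8 M, and IC50 values determined.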
Data set [3] relates to HL-60. The data set is described as follows: Induction of apoptosis in human HL60 cells assessed as formation of internucleosomal DNA fragmentation at up to 0.8 uM after 6 hrs. The class given is functional, cell-based.
Data set [4] concerns K562. Description: Cytotoxicity against human K562 cells. The class given is functional, cell-based. In short, it runs like this:
as §2

Data set [5] has as its system HCT-116. The data set is described as follows: Cell cycle arrest in human HCT116 cells assessed as accumulation at G2/M phase at 1 uM after 48 hrs using propidium iodide staining by flow cytometry (reference value: 4.75%). It is filed as functional.
Data set [6] has as its system HCT-116. Description: Cell cycle arrest in human HCT116 cells assessed as accumulation at G0/G1 phase at 1 uM after 48 hrs using propidium iodide staining by flow cytometry (reference value: 92.07%). The class given is functional. Background: A flow cytometer gives signals particle by particle.
In data set [7] the test system is KM12. Description: Cytotoxicity against human KM12 cells. The class given is functional, cell-based. In short, it runs like this: as §2
Data set [8] relates to HL-60. Description: Induction of apoptosis in human HL60 cells assessed as formation of internucleosomal DNA fragmentation at up to 0.8 uM after 24 hrs. It is filed as functional, cell-based.
In data set [9] the test system is HSC-2. The data set is described as follows: Induction of apoptosis in human HSC2 cells assessed as increase of PARP1 cleavage at 0.4 uM after 12 hrs by Western blot analysis. It is filed as functional, cell-based. In outline: (§3)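 HSC-2 cells were treated at 0.4 µM and HL-60 cells at 0.2 µM. Cells were washed in ice-cold PBS and lysed in HEPES pH 7.4/Triton X-100 buffer with phosphatase and protease inhibitors. Lysates were run on 8% SDS-PAGE and transferred to PVDF. Blots were blocked in 5% milk and probed with anti-cleaved PARP1 and anti-β-actin, then HRP-conjugated secondary antibodies.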
(In western blotting, separated proteins are transferred to a membrane and probed.)

Data set [10] has as its system HSC-3. Description: Selectivity index, ratio of CC50 for human normal cells to CC50 for human HSC3 cells. The class given is functional.
Data set [11] has as its system CCRF-CEM. Description: Growth inhibition of human CEM cells. It is filed as functional, cell-based.
Data set [12] can be described thus: Cytotoxicity against human HGF cells after 48 hrs. The class given is cell-based. In short, it runs like this:
(§4)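 Cells were exposed to a dose range for 48 h, following a literature method. CC50 was read from the dose–response curve.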

The subject of data set [13] is HCT-116. Description: Cell cycle arrest in human HCT116 cells assessed as accumulation at S phase at 1 uM after 48 hrs using propidium iodide staining by flow cytometry (reference value: 3.19%). The class given is functional.
Data set [14] deals with COLO 205. The data set is described as follows: Cytotoxicity against human COLO205 cells. The class given is functional, cell-based. In short, it runs like this:
as §2

Data set [15] concerns HSC-3. Description: Cytotoxicity against human HSC3 cells after 48 hrs. The class given is functional. To be noted: HSC-3, 48 h. In outline:
(§5)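 Human HSC-2, HSC-3, HSC-4 squamous carcinoma and HL-60 promyelocytic leukaemia cells incubated with compound for 48 h. CC50, the concentration killing 50% of cells, read from a dose–response curve.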

For data set [16], the system named is HSC-2. Description: Induction of apoptosis in human HSC2 cells assessed as formation of internucleosomal DNA fragmentation at up to 0.8 uM after 24 hrs. The class given is functional, cell-based.
Data set [17] concerns SW-620. Description: Cytotoxicity against human SW620 cells. It is filed as functional, cell-based. In short, it runs like this: as §2
In data set [18] the test system is HL-60. The data set is described as follows: Induction of apoptosis in human HL60 cells assessed as increase of PARP1 cleavage at 0.2 uM after 6 hrs by Western blot analysis. The class given is functional, cell-based. In short, it runs like this: as §3
Data set [19] in a line: Cytotoxicity against human HPLF cells after 48 hrs. The class given is cell-based. In short, it runs like this: as §4
Data set [20] deals with HL-60. The data set is described as follows: Induction of apoptosis in human HL60 cells assessed as increase of caspase-3 activation using DEVD-pnitroanilide as substrate after 6 hrs. It is filed as functional, cell-based. In outline:
(§6)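 HSC-2 and HL-60 cells were exposed for up to 6 h and then lysed. Lysates were mixed with DEVD-p-nitroanilide and incubated at 37 °C for 2 h. Released p-nitroanilide was read at 405 nm.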

Data set [21] deals with MOLT-4. Description: Growth inhibition of human Molt4/C8 cells. It is filed as functional, cell-based.
For data set [22], the system named is HSC-4. Description: Cytotoxicity against human HSC4 cells after 48 hrs. It is filed as functional. To be noted: HSC-4, 48 h. In short, it runs like this:
as §5

The test system of data set [23] is HCC 2998. Description: Cytotoxicity against human HCC2998 cells. The class given is functional, cell-based. In outline: as §2
The test system of data set [24] is HSC-2. The data set is described as follows: Cytotoxicity against human HSC2 cells after 48 hrs. It is filed as functional. To be noted: HSC-2, 48 h. In outline:
as §5

Data set [25] concerns HL-60. The data set is described as follows: Cytotoxicity against human HL60 cells after 48 hrs. The class given is functional. To be noted: HL-60, 48 h. In outline:
as §5

The test system of data set [26] is HSC-4. The data set is described as follows: Selectivity index, ratio of CC50 for human normal cells to CC50 for human HSC4 cells. It is filed as functional.
For data set [27], the system named is HCT-15. The data set is described as follows: Cytotoxicity against human HCT15 cells. The class given is functional, cell-based. In short, it runs like this: as §2
For data set [28], the system named is RPMI-8226. Description: Cytotoxicity against human RPMI8226 cells. It is filed as functional, cell-based. In short, it runs like this: as §2
The test system of data set [29] is HCT-116. The data set is described as follows: Cytotoxicity against human HCT116 cells. The class given is functional, cell-based. In outline:
as §2

Data set [30] deals with L1210. Description: Growth inhibition of mouse L1210 cells. The class given is functional, cell-based.
In data set [31] the target is T1, ATP-dependent translocase ABCB1. The data set is described as follows: Inhibition of human MDR1-mediated multidrug resistant in mouse L5178Y cells at 40 uM treated 10 mins before rhodamine 123 challenge measured after 20 mins relative to control. The class given is cell-based. In short, it runs like this:
as §1

Data set [32] has as its system HSC-2. The data set is described as follows: Induction of apoptosis in human HSC2 cells assessed as increase of caspase-3 activation using DEVD-pnitroanilide as substrate after 6 hrs. It is filed as functional, cell-based. In outline:
as §6

Data set [33] has as its system HSC-2. Description: Selectivity index, ratio of CC50 for human normal cells to CC50 for human HSC2 cells. The class given is functional.
Data set [34] concerns HSC-2. Description: Induction of apoptosis in human HSC2 cells assessed as formation of internucleosomal DNA fragmentation at up to 0.8 uM after 6 hrs. It is filed as functional, cell-based.
In data set [35] the test system is HT-29. The data set is described as follows: Cytotoxicity against human HT-29 cells. It is filed as functional, cell-based. In outline:
as §2

In data set [36] the test system is HL-60. The data set is described as follows: Selectivity index, ratio of CC50 for human normal cells to CC50 for human HL60 cells. It is filed as functional.
Data set [37] relates to HCT-116. The data set is described as follows: Cell cycle arrest in human HCT116 cells assessed as accumulation at G2/M phase at 16 uM after 48 hrs using propidium iodide staining by flow cytometry (reference value: 4.75%). It is filed as functional.
Data set [38] deals with HCT-116. The data set is described as follows: Cell cycle arrest in human HCT116 cells assessed as accumulation at G0/G1 phase at 16 uM after 48 hrs using propidium iodide staining by flow cytometry (reference value: 92.07%). It is filed as functional.
Data set [39] relates to HCT-116. The data set is described as follows: Cell cycle arrest in human HCT116 cells assessed as accumulation at S phase at 16 uM after 48 hrs using propidium iodide staining by flow cytometry (reference value: 3.19%). The class given is functional.
In data set [40] the test system is HSC-3. The data set is described as follows: Ratio of melphalan CC50 to compound CC50 for human HSC3 cells. It is filed as functional.
Data set [41] has as its system HSC-4. The data set is described as follows: Ratio of melphalan CC50 to compound CC50 for human HSC4 cells. It is filed as functional.
Data set [42] deals with HSC-2. The data set is described as follows: Ratio of melphalan CC50 to compound CC50 for human HSC2 cells. It is filed as functional.

Active and inactive are the calls of the source. The rule behind the calls is not given here.

T1 sequence (P08183 whole entry): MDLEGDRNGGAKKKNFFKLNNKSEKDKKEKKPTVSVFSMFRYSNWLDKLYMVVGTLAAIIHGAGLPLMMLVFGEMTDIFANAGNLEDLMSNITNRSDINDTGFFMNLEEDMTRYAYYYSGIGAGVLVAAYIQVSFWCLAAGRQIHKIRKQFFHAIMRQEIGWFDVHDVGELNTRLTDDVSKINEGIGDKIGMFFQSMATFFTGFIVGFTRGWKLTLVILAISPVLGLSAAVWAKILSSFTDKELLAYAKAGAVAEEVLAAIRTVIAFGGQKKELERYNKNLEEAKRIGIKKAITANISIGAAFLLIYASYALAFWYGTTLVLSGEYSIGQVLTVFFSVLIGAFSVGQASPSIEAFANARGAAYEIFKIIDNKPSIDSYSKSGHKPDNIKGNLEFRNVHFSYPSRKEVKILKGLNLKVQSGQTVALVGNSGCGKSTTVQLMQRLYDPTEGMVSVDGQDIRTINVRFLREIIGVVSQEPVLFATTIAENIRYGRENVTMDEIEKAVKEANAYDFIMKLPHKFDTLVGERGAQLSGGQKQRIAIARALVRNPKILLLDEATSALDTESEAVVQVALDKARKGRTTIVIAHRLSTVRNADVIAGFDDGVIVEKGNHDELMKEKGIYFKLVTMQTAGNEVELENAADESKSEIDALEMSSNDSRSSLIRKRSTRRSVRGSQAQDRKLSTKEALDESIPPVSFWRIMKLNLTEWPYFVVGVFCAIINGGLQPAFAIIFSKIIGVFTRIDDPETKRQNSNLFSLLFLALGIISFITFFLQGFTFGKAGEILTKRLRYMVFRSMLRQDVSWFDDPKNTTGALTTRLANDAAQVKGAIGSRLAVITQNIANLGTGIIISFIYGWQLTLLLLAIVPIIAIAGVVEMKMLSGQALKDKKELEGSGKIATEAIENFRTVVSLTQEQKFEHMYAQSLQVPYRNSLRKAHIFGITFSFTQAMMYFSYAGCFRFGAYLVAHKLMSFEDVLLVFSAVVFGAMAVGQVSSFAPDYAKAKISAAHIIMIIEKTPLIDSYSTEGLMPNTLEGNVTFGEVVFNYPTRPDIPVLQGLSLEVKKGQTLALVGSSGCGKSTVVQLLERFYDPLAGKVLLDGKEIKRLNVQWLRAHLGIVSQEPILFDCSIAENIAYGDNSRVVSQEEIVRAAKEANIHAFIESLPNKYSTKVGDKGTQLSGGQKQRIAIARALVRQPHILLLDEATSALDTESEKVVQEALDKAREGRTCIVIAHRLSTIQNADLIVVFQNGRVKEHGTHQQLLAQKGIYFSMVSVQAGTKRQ

Broadly, the IC50 is the midpoint of a concentration-inhibition curve. A low value points to inhibition by little substance. Usually CC50 stands for the concentration that lowers cell viability or growth by half. Low values mean harm at low concentration, high ones better tolerance by the cells. As for `O=C1/C(=C/c2ccccc2)CN(C(=O)CC(=O)N2C/C(=C\c3ccccc3)C(=O)/C(=C/c3ccccc3)C2)C/C1=C\c1ccccc1`, the Ratio stood at 35.3 in data set [1]; 20 in [10]; 11 in [26]; 53.3 in data set [31]; 18.4 in data set [33]; 20 in [36]. In addition, the IC50 stood at 290 nM in [2]; 50 nM in [4]; 130 nM in data set [7]; 160 nM in data set [14]; 50 nM in data set [17]; 170 nM in [23]. Besides, the IC50 in data set [27] came out at 170 nM; in [28], 130 nM; in data set [29], 30 nM; in [35], 50 nM. Further, the outcome in data set [3], in data set [8], in data set [9], in data set [16], in [18] and in [20] was Active. The outcome in data set [32] was Active. The Activity is 25.01% in data set [5], 31.54% in data set [6] and 43.46% in [13]. The “growth inhibition (GI)” value in data set [11], in data set [21] and in [30] was “Active” throughout. Besides, the results for the CC50 at 48 h in data set [12] and in data set [19] were 1.1 µM and 1.3 µM, respectively. In addition, the CC50 in data set [15] was 46 nM; in data set [22] it was 84 nM; in data set [24], 50 nM; in [25], 46 nM. Besides, the outcome in [34] was inactive.

On to `COc1cc(/C=C/C(=O)CC(=O)/C=C/c2ccc(O)c(OC)c2)ccc1O` [CURCUMIN], for which the Activity in data set [37] stood at 45.42%; in [38], 48.97%; in [39], 5.62%.

With `O=C1/C(=C/c2ccccc2)CN(C(=O)c2ccccc2C(=O)N2C/C(=C\c3ccccc3)C(=O)/C(=C/c3ccccc3)C2)C/C1=C\c1ccccc1`, the Ratio in data set [1] was 46.5; in data set [40], 329; in [10], 64.7; in data set [41], 390; in data set [42], 335; in data set [26], 60. Moreover, the Ratio in [31] was 51.5; in data set [33], 189; in data set [36] it was 44.7. Moreover, the IC50 in data set [2] was 210 nM; in [4], 210 nM; in data set [7] it was 210 nM; in [14], 210 nM; in [17] it was 300 nM; in data set [23], 200 nM. In addition, the IC50 in data set [27] worked out at 350 nM; in [28] it was 60 nM; in data set [29], 30 nM; in data set [35] it was 170 nM. The “growth inhibition (GI)” value in data set [11], in data set [21] and in [30] was “Active” each time. Also, the CC50 at 48 h in [12] was 5.7 µM; in [19], 8.5 µM. The CC50 in [15] came out at 76 nM; in [22], 82 nM; in [24] it was 26 nM; in data set [25] it was 110 nM.
